# Measured values reported in ChEMBL document CHEMBL4382276, “New in Vitro Assay Measuring Direct Interaction of Nonsense Suppressors with the Eukaryotic Protein Synthesis Machinery” (ACS Med Chem Lett, 2018).
# Activity calls are given as the source filed them. The rule behind the calls is not given here.
# Key:
# [1] = at cricket paralysis virus-internal ribosome entry site codon UGG assessed as from FKVRQ-tRNAGln at EC50 to 2 times EC50 measured after 20 mins in presence of Typ-tRNA, Leu-tRNA and [35S]-Met-tRNA by co-sedimentation assay
# [2] = system: Cricket paralysis virus; test: Induction of read through activity at cricket paralysis virus-internal ribosome entry site premature termination codon UGA assessed as ratio of plateau octapeptide to FKVRQ-tRNAGln measured after 20 mins in presence of Typ-tRNA, Leu-tRNA and [35S]-Met-tRNA by co-sedimentation assay
# [3] = Induction of read through activity at cricket paralysis virus-internal ribosome entry site premature termination codon UGA assessed as increase in octapeptide formation from FKVRQ-tRNAGln measured after 20 mins in presence of Typ-tRNA, Leu-tRNA and [35S]-Met-tRNA by co-sedimentation assay
# [4] = system: Cricket paralysis virus; test: Induction of read through activity at cricket paralysis virus-internal ribosome entry site codon UGG assessed as rate constant for octapeptide formation from FKVRQ-tRNAGln at 500 uM preincubated for 30 secs in presence of Typ-tRNA followed by Leu-tRNA and [35S]-Met-tRNA addition by co-sedimentation assay
# Method in brief: (§1)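 Time course with the same components: POST5 complex 0.02 μM, aminoacyl-tRNAs 0.08 μM each, eEF1A, eEF2, eRF1 0.010 μM, eRF3 0.020 μM, Buffer 4, 37 °C. Aliquots taken from 30 s to 20 min and MES-quenched. Octapeptide measured by ribosome cosedimentation or by base release and thin layer electrophoresis. Rate constants derived from the time courses.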
# [5] = system: Cricket paralysis virus; test: Induction of read through activity at cricket paralysis virus-internal ribosome entry site premature termination codon UGA assessed as rate constant for octapeptide formation from FKVRQ-tRNAGln at 500 uM preincubated for 30 secs in presence of Typ-tRNA followed by Leu-tRNA and [35S]-Met-tRNA addition by co-sedimentation assay
# Method in brief: as §1
# [6] = Induction of read through activity at cricket paralysis virus-internal ribosome entry site codon UGA assessed as increase in octapeptide formation from FKVRQ-tRNAGln at 30 to 600 uM measured after 20 mins in presence of Typ-tRNA, Leu-tRNA and [35S]-Met-tRNA by co-sedimentation assay
# [7] = Induction of read through activity at cricket paralysis virus-internal ribosome entry site codon UGG assessed as eEF2-induced 80S-Trp-IRES-PRE6 formation from 80S-Trp-IRES-POST5 by FRET assay
# [8] = system: Cricket paralysis virus; test: Induction of read through activity at cricket paralysis virus-internal ribosome entry site codon UGG assessed as rate constant for octapeptide formation from FKVRQ-tRNAGln at 5 uM preincubated for 30 secs in presence of Typ-tRNA followed by Leu-tRNA and [35S]-Met-tRNA addition by co-sedimentation assay
# Method in brief: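 POST5 complex (0.02 μM) mixed with Trp-tRNATrp, Leu-tRNALeu and [35S]-Met-tRNAMet (0.08 μM each), eEF1A (0.08 μM), eEF2 (1.0 μM), eRF1 (0.010 μM) and eRF3 (0.020 μM), with or without NonSup. Incubation at 37 °C in Tris-HCl pH 7.5 buffer for 30 s to 20 min. Quench with 0.5 M MES pH 6.0 at 0 °C, ultracentrifuge through 1.1 M sucrose, and count ribosome-cosedimenting [35S] octapeptidyl-tRNA.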
# [9] = system: Cricket paralysis virus; test: Induction of read through activity at cricket paralysis virus-internal ribosome entry site premature termination codon UGA assessed as eEF2-induced 80S-Stop-IRES-PRE6 formation from 80S-Stop-IRES-POST5 at 1 to 10 uM by FRET assay
# [10] = Induction of 80S ribosome-internal ribosome entry site (unknown origin) precipitable particle formation at 30 uM measured after 20 mins
# [11] = Induction of [35S]Met-tRNA (unknown origin) precipitable particle formation at 30 uM measured after 20 mins
# [12] = system: Cricket paralysis virus; test: Inhibition of read through activity at cricket paralysis virus-internal ribosome entry site premature termination codon UGA assessed as decrease in octapeptide formation from FKVRQ-tRNAGln at 600 uM measured after 20 mins in presence of Typ-tRNA, Leu-tRNA and [35S]-Met-tRNA by co-sedimentation assay
# [13] = Inhibition of read through activity at cricket paralysis virus-internal ribosome entry site codon UGG assessed as decrease in octapeptide formation from FKVRQ-tRNAGln at 600 uM measured after 20 mins in presence of Typ-tRNA, Leu-tRNA and [35S]-Met-tRNA by co-sedimentation assay
Structure (SMILES),Activity [1],Ratio [2],EC50 [3] [µM],other results
O=C(O)c1cccc(-c2noc(-c3ccccc3F)n2)c1 [ATALUREN],Not Active,0.1 to 0.16,170 to 350,K [4]: 1 to 1.6 min⁻¹; K [5]: 0.14 min⁻¹
NCCC[C@H](N)CC(=O)NCCC[C@H](N)CC(=O)N[C@@H]1[C@H](O)[C@@H](OC(N)=O)[C@@H](CO)O[C@H]1NC1=N[C@@H]2C(=O)NC[C@@H](O)[C@H]2N1 [STREPTOTHRICIN E],Not Active,0.1 to 0.3,0.4 to 4,–
CC[C@H]1OC(=O)[C@H](C)[C@@H](O[C@H]2C[C@@](C)(OC)[C@@H](O)[C@H](C)O2)[C@H](C)[C@@H](O[C@@H]2O[C@H](C)C[C@H](N(C)C)[C@H]2O)[C@](C)(O)C[C@@H](C)CN(C)[C@H](C)[C@@H](O)[C@]1(C)O [AZITHROMYCIN],–,–,–,Activity [6]: Not Active
NCCC[C@H](N)CC(=O)NCCC[C@H](N)CC(=O)NCCC[C@H](N)CC(=O)NCCC[C@H](N)CC(=O)N[C@@H]1[C@H](O)[C@@H](OC(N)=O)[C@@H](CO)O[C@H]1NC1=N[C@@H]2C(=O)NC[C@@H](O)[C@H]2N1,Not Active,0.1 to 0.3,0.4 to 4,–
NCCC[C@H](N)CC(=O)NCCC[C@H](N)CC(=O)NCCC[C@H](N)CC(=O)N[C@@H]1[C@H](O)[C@@H](OC(N)=O)[C@@H](CO)O[C@H]1NC1=N[C@@H]2C(=O)NC[C@@H](O)[C@H]2N1,Not Active,0.1 to 0.3,0.4 to 4,–
NCCC[C@H](N)CC(=O)N[C@@H]1[C@H](O)[C@@H](OC(N)=O)[C@@H](CO)O[C@H]1NC1=N[C@@H]2C(=O)NC[C@@H](O)[C@H]2N1,Not Active,0.1 to 0.3,0.4 to 4,–
CC[C@H]1OC(=O)C[C@@H](O)[C@H](C)[C@@H](O[C@@H]2O[C@H](C)[C@@H](O[C@H]3C[C@@](C)(O)[C@@H](O)[C@H](C)O3)[C@H](N(C)C)[C@H]2O)[C@@H](CC=O)C[C@@H](C)C(=O)/C=C/C(C)=C/[C@@H]1CO[C@@H]1O[C@H](C)[C@@H](O)[C@@H](OC)[C@H]1OC [TYLOSIN],–,–,–,Activity [6]: Not Active
CN[C@@H]1[C@@H](O)[C@@H](O[C@@H]2[C@@H](O)[C@H](O[C@H]3O[C@H]([C@H](C)O)[C@@H](O)[C@H](O)[C@H]3N)[C@@H](N)C[C@H]2N)OC[C@]1(C)O,Not Active,0.1 to 0.3,0.98,Activity [7]: Not Active; K [8]: 1 to 1.6 min⁻¹; Activity [9]: Active
C[C@@H](O)[C@H]1O[C@H](O[C@H]2[C@H](O[C@@H]3O[C@H](CN)[C@@H](O)[C@H]3O)[C@@H](O)[C@H](NC(=O)[C@@H](O)CCN)C[C@@H]2N)[C@H](N)[C@@H](O)[C@@H]1O,Not Active,0.1 to 0.3,0.4 to 4,–
CCOCCCNC(=O)N1CCN(Cc2ccc3c(c2)OCO3)CC1,–,–,–,Activity [6]: Not Active
NCCC[C@H](N)CC(=O)NCCC[C@H](N)CC(=O)NCCC[C@H](N)CC(=O)NCCC[C@H](N)CC(=O)NCCC[C@H](N)CC(=O)N[C@@H]1[C@H](O)[C@@H](OC(N)=O)[C@@H](CO)O[C@H]1NC1=N[C@@H]2C(=O)NC[C@@H](O)[C@H]2N1,Not Active,0.1 to 0.3,0.4 to 4,–
NCCC[C@H](N)CC(=O)NCCC[C@H](N)CC(=O)NCCC[C@H](N)CC(=O)NCCC[C@H](N)CC(=O)NCCC[C@H](N)CC(=O)NCCC[C@H](N)CC(=O)N[C@@H]1[C@H](O)[C@@H](OC(N)=O)[C@@H](CO)O[C@H]1NC1=N[C@@H]2C(=O)NC[C@@H](O)[C@H]2N1,Not Active,0.1 to 0.3,0.4 to 4,–
C/C=C(\C)C(=O)O[C@H]1[C@H](OC(C)=O)[C@]2(CO)[C@H](O)C[C@@H]3C(=CC[C@H]4[C@H]3CC[C@@H]3[C@@H]4CC[C@H](O[C@@H]4O[C@H](C(=O)O)[C@@H](O[C@@H]5O[C@H](CO)[C@@H](O)[C@H](O)[C@H]5O)[C@H](O)[C@H]4O[C@@H]4O[C@H](CO)[C@@H](O)[C@H](O)[C@H]4O)[C@]3(C)CO)[C@@H]2CC1(C)C,–,–,–,Activity [6]: Not Active; inhibition [12]: Active; inhibition (INH) [13]: Active
CN[C@@H]1[C@@H](O)[C@@H](O[C@@H]2[C@@H](O)[C@H](O[C@H]3O[C@H](CO)[C@@H](O)[C@H](O)[C@H]3N)[C@@H](N)C[C@H]2N)OC[C@]1(C)O,Not Active,0.1 to 0.3,0.4 to 4,–

# More lines, main results first:
Activity [1],Ratio [2],EC50 [3] [µM],Structure (SMILES),other results
Not Active,0.1 to 0.3,–,CN(CC(=O)O)NC(=O)C[C@H](N)C[C@@H](O)CN [NEGAMYCIN],–
Not Active,0.1 to 0.3,0.4 to 4,CN[C@@H]1[C@@H](O)[C@@H](O[C@@H]2[C@@H](O)[C@H](O[C@H]3O[C@H](CN)[C@@H](O)[C@H](O)[C@H]3O)[C@@H](N)C[C@H]2N)OC[C@]1(C)O [BETAMICIN],–
Not Active,0.1 to 0.16,170 to 350,N=C1NC(=O)/C(=C/c2ccc(-c3ccccc3[N+](=O)[O-])o2)S1,–
Not Active,0.1 to 0.3,0.4 to 4,C[C@H](N)[C@H]1O[C@@H](O[C@@H]2[C@@H](O)[C@H](N)C[C@H](N)[C@H]2O[C@H]2O[C@H]([C@@H](C)O)[C@@H](O)[C@H](O)[C@H]2N)[C@H](O)[C@@H]1O,–
Not Active,0.1 to 0.3,–,COc1cccc2c1C(=O)c1c(O)c3c(c(O)c1C2=O)C[C@@](O)(C(=O)CO)C[C@@H]3O[C@H]1C[C@H](N)[C@H](O)[C@H](C)O1 [DOXORUBICIN],Activity [10]: Active; Activity [11]: Active
Not Active,0.1 to 0.16,170 to 350,COc1cccc(-n2c(SCC(=O)Nc3ccc(F)cc3)nnc2-c2ccccn2)c1,–
Not Active,0.1 to 0.3,0.4 to 4,NCCC[C@H](N)CC(=O)NCCC[C@H](N)CC(=O)NCCC[C@H](N)CC(=O)NCCC[C@H](N)CC(=O)NCCC[C@H](N)CC(=O)NCCC[C@H](N)CC(=O)NCCC[C@H](N)CC(=O)N[C@@H]1[C@H](O)[C@@H](OC(N)=O)[C@@H](CO)O[C@H]1NC1=N[C@@H]2C(=O)NC[C@@H](O)[C@H]2N1,–
